Measured values taken from paper PMC6595297 (British Journal of Clinical Pharmacology, 2019).

Experiments:
Safety and tolerability = format: in vivo, human
In short: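 Patients had advanced solid tumours and ECOG PS 0–1. AEs were graded by NCI CTCAE v4.03 and monitored from the first dose of any study drug until 30–40 days after the last dose. The safety population was all patients receiving at least one pevonedistat dose.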

[1] = estimated across doses and schedules, 1‐h IV infusion; cited from earlier work
[2] = preliminary data, cancer patients, ref data on file; cited from earlier work
[3] = Pevonedistat 8 mg m^−2 + fluconazole (n = 13)
[4] = Pevonedistat 8 mg m^−2 + itraconazole (n = 13)
[5] = Pevonedistat 15 mg m^−2 + itraconazole (n = 6)
[6] = Pevonedistat 20 mg m^−2 + itraconazole (n = 19)
[7] = Pevonedistat + itraconazole, total (n = 38)
[8] = across all study groups, N = 51

In the case of NS(=O)(=O)OC[C@@H]1C[C@@H](n2ccc3c(N[C@H]4CCc5ccccc54)ncnc32)C[C@@H]1O [Pevonedistat], the “Patients who discontinued study treatment due to AEs” value (Safety and tolerability; N = 51) is reported as 12%, the “Abdominal pain, patients with AE” value (Safety and tolerability; [3]) is reported as 1 (8) n (%) and the “Anaemia, patients with AE” value (Safety and tolerability; [3]) is reported as 3 (23) n (%). For the same compound, the “Asthenia, patients with AE” value (Safety and tolerability; [3]) was 3 (23) n (%), the “Constipation, patients with AE” value (Safety and tolerability; [3]) was 3 (23) n (%) and the “Cough, patients with AE” value (Safety and tolerability; [3]) was 2 (15) n (%). The “Decreased appetite, patients with AE” value (Safety and tolerability; [3]) was 4 (31) n (%), the “Dehydration, patients with AE” value (Safety and tolerability; [3]) was 1 (8) n (%) and the “Diarrhoea, patients with AE” value (Safety and tolerability; [3]) was 0 n (%). The “Dizziness, patients with AE” value (Safety and tolerability; [3]) was 1 (8) n (%), the “Dyspnoea, patients with AE” value (Safety and tolerability; [3]) was 2 (15) n (%) and the “Fatigue, patients with AE” value (Safety and tolerability; [3]) was 3 (23) n (%). For the same compound, the “Headache, patients with AE” value (Safety and tolerability; [3]) was 3 (23) n (%), the “Hypokalaemia, patients with AE” value (Safety and tolerability; [3]) was 0 n (%) and the “Hyponatraemia, patients with AE” value (Safety and tolerability; [3]) was 2 (15) n (%). For the same compound, the “Nausea, patients with AE” value (Safety and tolerability; [3]) was 3 (23) n (%), the “Vomiting, patients with AE” value (Safety and tolerability; [3]) was 3 (23) n (%) and the “Abdominal pain, patients with AE” value (Safety and tolerability; [4]) was 3 (23) n (%). The “Anaemia, patients with AE” value (Safety and tolerability; [4]) was 3 (23) n (%), the “Asthenia, patients with AE” value (Safety and tolerability; [4]) was 2 (15) n (%) and the “Constipation, patients with AE” value (Safety and tolerability; [4]) was 2 (15) n (%). The “Cough, patients with AE” value (Safety and tolerability; [4]) was 4 (31) n (%), the “Decreased appetite, patients with AE” value (Safety and tolerability; [4]) was 3 (23) n (%) and the “Dehydration, patients with AE” value (Safety and tolerability; [4]) was 3 (23) n (%). The “Diarrhoea, patients with AE” value (Safety and tolerability; [4]) was 4 (31) n (%), the “Dizziness, patients with AE” value (Safety and tolerability; [4]) was 2 (15) n (%) and the “Dyspnoea, patients with AE” value (Safety and tolerability; [4]) was 1 (8) n (%). The “Fatigue, patients with AE” value (Safety and tolerability; [4]) was 3 (23) n (%), the “Headache, patients with AE” value (Safety and tolerability; [4]) was 0 n (%) and the “Hypokalaemia, patients with AE” value (Safety and tolerability; [4]) was 2 (15) n (%). The “Hyponatraemia, patients with AE” value (Safety and tolerability; [4]) was 1 (8) n (%), the “Nausea, patients with AE” value (Safety and tolerability; [4]) was 1 (8) n (%) and the “Vomiting, patients with AE” value (Safety and tolerability; [4]) was 2 (15) n (%). For the same compound, the “Abdominal pain, patients with AE” value (Safety and tolerability; [5]) was 1 (17) n (%), the “Anaemia, patients with AE” value (Safety and tolerability; [5]) was 2 (33) n (%) and the “Asthenia, patients with AE” value (Safety and tolerability; [5]) was 0 n (%). For the same compound, the “Constipation, patients with AE” value (Safety and tolerability; [5]) was 0 n (%), the “Cough, patients with AE” value (Safety and tolerability; [5]) was 0 n (%) and the “Decreased appetite, patients with AE” value (Safety and tolerability; [5]) was 1 (17) n (%). For the same compound, the “Dehydration, patients with AE” value (Safety and tolerability; [5]) was 2 (33) n (%), the “Diarrhoea, patients with AE” value (Safety and tolerability; [5]) was 1 (17) n (%) and the “Dizziness, patients with AE” value (Safety and tolerability; [5]) was 1 (17) n (%). The “Dyspnoea, patients with AE” value (Safety and tolerability; [5]) was 2 (33) n (%), the “Fatigue, patients with AE” value (Safety and tolerability; [5]) was 1 (17) n (%) and the “Headache, patients with AE” value (Safety and tolerability; [5]) was 0 n (%). For the same compound, the “Hypokalaemia, patients with AE” value (Safety and tolerability; [5]) was 2 (33) n (%), the “Hyponatraemia, patients with AE” value (Safety and tolerability; [5]) was 1 (17) n (%) and the “Nausea, patients with AE” value (Safety and tolerability; [5]) was 0 n (%). For the same compound, the “Vomiting, patients with AE” value (Safety and tolerability; [5]) was 1 (17) n (%), the “Abdominal pain, patients with AE” value (Safety and tolerability; [6]) was 2 (11) n (%) and the “Anaemia, patients with AE” value (Safety and tolerability; [6]) was 6 (32) n (%). The “Asthenia, patients with AE” value (Safety and tolerability; [6]) was 2 (11) n (%), the “Constipation, patients with AE” value (Safety and tolerability; [6]) was 3 (16) n (%) and the “Cough, patients with AE” value (Safety and tolerability; [6]) was 1 (5) n (%). The “Decreased appetite, patients with AE” value (Safety and tolerability; [6]) was 4 (21) n (%), the “Dehydration, patients with AE” value (Safety and tolerability; [6]) was 2 (11) n (%) and the “Diarrhoea, patients with AE” value (Safety and tolerability; [6]) was 6 (32) n (%). The “Dizziness, patients with AE” value (Safety and tolerability; [6]) was 4 (21) n (%), the “Dyspnoea, patients with AE” value (Safety and tolerability; [6]) was 3 (16) n (%) and the “Fatigue, patients with AE” value (Safety and tolerability; [6]) was 8 (42) n (%). The “Headache, patients with AE” value (Safety and tolerability; [6]) was 6 (32) n (%), the “Hypokalaemia, patients with AE” value (Safety and tolerability; [6]) was 3 (16) n (%) and the “Hyponatraemia, patients with AE” value (Safety and tolerability; [6]) was 2 (11) n (%). The “Nausea, patients with AE” value (Safety and tolerability; [6]) was 2 (11) n (%), the “Vomiting, patients with AE” value (Safety and tolerability; [6]) was 6 (32) n (%) and the “Abdominal pain, patients with AE” value (Safety and tolerability; [7]) was 6 (16) n (%). The “Anaemia, patients with AE” value (Safety and tolerability; [7]) was 11 (29) n (%), the “Asthenia, patients with AE” value (Safety and tolerability; [7]) was 4 (11) n (%) and the “Constipation, patients with AE” value (Safety and tolerability; [7]) was 5 (13) n (%). The “Cough, patients with AE” value (Safety and tolerability; [7]) was 5 (13) n (%), the “Decreased appetite, patients with AE” value (Safety and tolerability; [7]) was 8 (21) n (%) and the “Dehydration, patients with AE” value (Safety and tolerability; [7]) was 7 (18) n (%). For the same compound, the “Diarrhoea, patients with AE” value (Safety and tolerability; [7]) was 11 (29) n (%), the “Dizziness, patients with AE” value (Safety and tolerability; [7]) was 7 (18) n (%) and the “Dyspnoea, patients with AE” value (Safety and tolerability; [7]) was 6 (16) n (%). For the same compound, the “Fatigue, patients with AE” value (Safety and tolerability; [7]) was 12 (32) n (%), the “Headache, patients with AE” value (Safety and tolerability; [7]) was 6 (16) n (%) and the “Hypokalaemia, patients with AE” value (Safety and tolerability; [7]) was 7 (18) n (%). The “Hyponatraemia, patients with AE” value (Safety and tolerability; [7]) was 4 (11) n (%), the “Nausea, patients with AE” value (Safety and tolerability; [7]) was 3 (8) n (%) and the “Vomiting, patients with AE” value (Safety and tolerability; [7]) was 9 (24) n (%). The “Abdominal pain, patients with AE” value (Safety and tolerability; Total (N = 51)) was 7 (14) n (%), the “Anaemia, patients with AE” value (Safety and tolerability; Total (N = 51)) was 14 (27) n (%) and the “Asthenia, patients with AE” value (Safety and tolerability; Total (N = 51)) was 7 (14) n (%). The “Constipation, patients with AE” value (Safety and tolerability; Total (N = 51)) was 8 (16) n (%), the “Cough, patients with AE” value (Safety and tolerability; Total (N = 51)) was 7 (14) n (%) and the “Decreased appetite, patients with AE” value (Safety and tolerability; Total (N = 51)) was 12 (24) n (%). For the same compound, the “Dehydration, patients with AE” value (Safety and tolerability; Total (N = 51)) was 8 (16) n (%), the “Diarrhoea, patients with AE” value (Safety and tolerability; Total (N = 51)) was 11 (22) n (%) and the “Dizziness, patients with AE” value (Safety and tolerability; Total (N = 51)) was 8 (16) n (%). The “Dyspnoea, patients with AE” value (Safety and tolerability; Total (N = 51)) was 8 (16) n (%), the “Fatigue, patients with AE” value (Safety and tolerability; Total (N = 51)) was 15 (29) n (%) and the “Headache, patients with AE” value (Safety and tolerability; Total (N = 51)) was 9 (18) n (%). The “Hypokalaemia, patients with AE” value (Safety and tolerability; Total (N = 51)) was 7 (14) n (%), the “Hyponatraemia, patients with AE” value (Safety and tolerability; Total (N = 51)) was 6 (12) n (%) and the “Nausea, patients with AE” value (Safety and tolerability; Total (N = 51)) was 6 (12) n (%). For the same compound, the “Vomiting, patients with AE” value (Safety and tolerability; Total (N = 51)) was 12 (24) n (%), the “Drug‐related AE: anaemia, patients” value (Safety and tolerability; [8]) was 6% and the “Drug‐related AE: decreased appetite, patients” value (Safety and tolerability; [8]) was 6%. The “Drug‐related AE: diarrhoea, patients” value (Safety and tolerability; [8]) was 10%, the “Drug‐related AE: fatigue, patients” value (Safety and tolerability; [8]) was 6% and the “Drug‐related AE: increased AST, patients” value (Safety and tolerability; [8]) was 6%. The “Drug‐related AE: nausea, patients” value (Safety and tolerability; [8]) was 8%, the “Drug‐related AE: pruritus, patients” value (Safety and tolerability; [8]) was 6% and the “Drug‐related AE: vomiting, patients” value (Safety and tolerability; [8]) was 12%. The “Patients who died during Part A (not related to study drug)” value (Safety and tolerability; safety population, N = 51) was 14%, the “Patients who experienced at least one drug‐related AE” value (Safety and tolerability; safety population, N = 51) was 55% and the “Patients with at least one grade ≥3 AE” value (Safety and tolerability; safety population, N = 51) was 43%. The “Patients with serious AEs (not deemed drug‐related)” value (Safety and tolerability; safety population, N = 51) was 25%, the “Patients who experienced at least one AE” value (Safety and tolerability; safety population, N = 51, all study groups) was 98% and the “Mean terminal elimination half‐life (t 1/2)” value [1] was 10 to 11 h. For the same compound, the “Administered dose accounted for by metabolites” value [2] was “approximately 80%”.
